Experimental findings from ChEMBL document CHEMBL1152508, “Interaction of drug based binuclear mixed-ligand complexes with DNA” (2009) are described below.

Holding throughout (format): functional
One assay has as its system Serratia marcescens. As to the kind of experiment: Antibacterial activity against Serratia marcescens after 24 hrs by twofold serial dilution method. The essentials: (§1)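 Bacteria activated by inoculation into luria broth for 24 h at 30 °C. Compounds dissolved in DMSO, then diluted in luria broth as twofold serial concentrations. Test cultures incubated 24 h at 37 °C. MIC taken as the lowest concentration giving complete inhibition of growth.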

The test system of a further assay is Pseudomonas aeruginosa. As to the kind of experiment: Antibacterial activity against Pseudomonas aeruginosa after 24 hrs by twofold serial dilution method. In a few lines:
as §1

In another assay the test system is Staphylococcus aureus. As to the kind of experiment: Antibacterial activity against Staphylococcus aureus after 24 hrs by twofold serial dilution method. The essentials:
as §1

The test system of the next assay is Escherichia coli. As to the kind of experiment: Antibacterial activity against Escherichia coli after 24 hrs by twofold serial dilution method. In a few lines:
as §1

A further assay has as its system Bacillus subtilis. Nature of the assay: Antibacterial activity against Bacillus subtilis after 24 hrs by twofold serial dilution method. In a few lines: as §1

Turning to `COc1ccc(/C=N/CC/N=C/c2ccc(OC)cc2)cc1`, the Activity worked out at 1687 µM with Serratia marcescens; 1855 µM in the assay with Pseudomonas aeruginosa; 1687 µM in the assay with Staphylococcus aureus; 2193 µM in the assay with Escherichia coli; 1518 µM with Bacillus subtilis.

Consider `C/C(=N/c1ccccc1/N=C(\C)c1ccccc1)c1ccccc1`, for which the Activity in the assay on Serratia marcescens is 1760 µM; in the assay on Pseudomonas aeruginosa, 1920 µM; with Staphylococcus aureus it was 1760 µM; in the assay with Escherichia coli, 2080 µM; in the assay with Bacillus subtilis it was 1600 µM.

Regarding `Nc1cccc2cccc(N)c12`, the Activity is 4108 µM in the assay with Serratia marcescens; 3792 µM in the assay on Pseudomonas aeruginosa; 3160 µM with Staphylococcus aureus; 4108 µM with Escherichia coli; 3476 µM with Bacillus subtilis.

Take `COc1ccc(/N=C(C)\C(C)=N\c2ccc(OC)cc2)cc1`: the Activity with Serratia marcescens turned out to be 2024 µM; with Pseudomonas aeruginosa, 2193 µM; in the assay with Staphylococcus aureus, 1855 µM; in the assay with Escherichia coli, 2361 µM; in the assay on Bacillus subtilis, 1518 µM.

As for `Nc1ccccc1N`, the Activity with Serratia marcescens turned out to be 6010 µM; in the assay on Pseudomonas aeruginosa, 6010 µM; in the assay on Staphylococcus aureus, 5086 µM; in the assay with Escherichia coli, 6473 µM; in the assay with Bacillus subtilis, 5548 µM.

With `O=C(O)c1cn(C2CC2)c2cc(N3CCNCC3)c(F)cc2c1=O` [CIPROFLOXACIN], the Activity is 1.63 µM in the assay with Serratia marcescens; 1.36 µM in the assay on Pseudomonas aeruginosa; 1.63 µM in the assay with Staphylococcus aureus; 1.36 µM in the assay on Escherichia coli; 1.09 µM in the assay with Bacillus subtilis.

As for `CCN1CCN(c2cc3c(cc2F)c(=O)c(C(=O)O)cn3C2CC2)CC1` [ENROFLOXACIN], the Activity amounted to 1.67 µM in the assay with Serratia marcescens; 1.39 µM in the assay with Pseudomonas aeruginosa; 1.95 µM in the assay with Staphylococcus aureus; 1.39 µM in the assay with Escherichia coli; 3.9 µM in the assay with Bacillus subtilis.

As to `NCCN` [ETHYLENEDIAMINE], the Activity with Serratia marcescens worked out at 9983 µM; in the assay on Pseudomonas aeruginosa, 10815 µM; with Staphylococcus aureus, 8319 µM; in the assay with Escherichia coli, 10815 µM; with Bacillus subtilis it was 9151 µM.

With `COc1c(N2CCNC(C)C2)c(F)cc2c(=O)c(C(=O)O)cn(C3CC3)c12` (stereo not given) [GATIFLOXACIN], the Activity was found to be 2.93 µM with Serratia marcescens; 1.01 µM in the assay with Pseudomonas aeruginosa; 5.06 µM in the assay on Staphylococcus aureus; 2.93 µM in the assay on Escherichia coli; 4 µM in the assay on Bacillus subtilis.

For the compound `C[C@H]1COc2c(N3CCN(C)CC3)c(F)cc3c(=O)c(C(=O)O)cn1c23.C[C@H]1COc2c(N3CCN(C)CC3)c(F)cc3c(=O)c(C(=O)O)cn1c23.O` [LEVOFLOXACIN], the Activity turned out to be 1.67 µM in the assay on Serratia marcescens; 1.66 µM with Pseudomonas aeruginosa; 1.66 µM in the assay with Staphylococcus aureus; 0.97 µM in the assay with Escherichia coli; 2.21 µM in the assay on Bacillus subtilis.

Turning to `CCn1cc(C(=O)O)c(=O)c2cc(F)c(N3CCNCC3)cc21` [NORFLOXACIN], the Activity with Serratia marcescens amounted to 4.07 µM; in the assay on Pseudomonas aeruginosa it was 3.76 µM; in the assay with Staphylococcus aureus it was 2.5 µM; in the assay on Escherichia coli, 2.82 µM; with Bacillus subtilis it was 2.51 µM.

`CC1COc2c(N3CCN(C)CC3)c(F)cc3c(=O)c(C(=O)O)cn1c23` (stereo not given) [OFLOXACIN]: the Activity was found to be 1.66 µM in the assay with Serratia marcescens; 2.21 µM in the assay with Pseudomonas aeruginosa; 1.94 µM in the assay with Staphylococcus aureus; 1.38 µM in the assay on Escherichia coli; 1.38 µM in the assay on Bacillus subtilis.

Consider `CCn1cc(C(=O)O)c(=O)c2cc(F)c(N3CCN(C)CC3)cc21` [PEFLOXACIN], for which the Activity in the assay on Serratia marcescens was determined as 5.1 µM; in the assay with Pseudomonas aeruginosa, 5.7 µM; in the assay with Staphylococcus aureus, 2.1 µM; with Escherichia coli, 2.7 µM; in the assay with Bacillus subtilis, 2.4 µM.

With `C[C@@H]1CN(c2c(F)c(N)c3c(=O)c(C(=O)O)cn(C4CC4)c3c2F)C[C@H](C)N1` [SPARFLOXACIN], the Activity was 1.53 µM with Serratia marcescens; 1.53 µM in the assay on Pseudomonas aeruginosa; 1.27 µM with Staphylococcus aureus; 1.27 µM in the assay with Escherichia coli; 2.04 µM in the assay with Bacillus subtilis.
